According to ChEMBL document CHEMBL5724801, “EUbOPEN Chemogenomics Library - Multiplex” (2024):
“And” between values parts separate entries of the source, which are not always exact repeats. Identical values can stand only once.

System: U2OS
Assay: Multiplex assay against U2OS
Assay type: toxicity, cell-based
Details: human
Method in brief: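 Live cells were stained at seeding with Hoechst33342, BioTracker Green Microtubule Cytoskeleton Dye, MitoTracker Red and Annexin V Alexa Fluor 680, then imaged on a CQ1 microscope at 37°C and 5% CO2 after compound addition. CellPathfinder machine-learning gating split cells into Hoechst high-intensity objects or normal cells. Normal cells were split into healthy, pyknosed or fragmented nuclei, and pyknosed cells into mitotic or apoptotic. Tubulin, mitochondrial-mass and membrane-permeability phenotypes are per cents of healthy-nucleus cells.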

[1] = 12 h, 1 µM, compound concentration 1 uM
[2] = 12 h, 10 µM, compound concentration 10 uM
[3] = 24 h, 1 µM, compound concentration 1 uM
[4] = 24 h, 10 µM, compound concentration 10 uM
[5] = 48 h, 1 µM, compound concentration 1 uM
[6] = 48 h, 10 µM, compound concentration 10 uM

CC[C@@H](C)Nc1nc(C)nc2c(-c3ccc(OC)nc3C)c(C)nn12 [PEXACERFONT]
Population Apoptotic (%) [1]: 73% and 87% | Population Fragmented Nuclei (%) [1]: 24% and 17% | Population Healthy Nuclei (%) [1]: 66% and 76% | Population Hoechst High Intensity Objects (%) [1]: 3% and 0% | Population Membrane Permeable-Phenotype (%) [1]: 2% and 1% | Population Mitochondria Different-Phenotype (%) [1]: 3% and 0% | Population Mitotic Cells (%) [1]: 26% and 12% | Population Normal (%) [1]: 96% and 99% | Population Pyknosed Nuclei (%) [1]: 9% and 5% | Population Tubulin-Different-Phenotype (%) [1]: 2% and 0% | Total Cell Count [1]: 258 and 136 | Population Apoptotic (%) [2]: 90% | Population Fragmented Nuclei (%) [2]: 26% and 21% | Population Healthy Nuclei (%) [2]: 64% and 70% | Population Hoechst High Intensity Objects (%) [2]: 1% | Population Membrane Permeable-Phenotype (%) [2]: 2% and 12% | Population Mitochondria Different-Phenotype (%) [2]: 1% and 7% | Population Mitotic Cells (%) [2]: 9% and 10% | Population Normal (%) [2]: 98% | Population Pyknosed Nuclei (%) [2]: 8% and 7% | Population Tubulin-Different-Phenotype (%) [2]: 1% and 4% | Total Cell Count [2]: 265 and 128 | Population Apoptotic (%) [3]: 80% and 85% | Population Fragmented Nuclei (%) [3]: 21% and 16% | Population Healthy Nuclei (%) [3]: 69% and 75% | Population Hoechst High Intensity Objects (%) [3]: 2% | Population Membrane Permeable-Phenotype (%) [3]: 5% and 3% | Population Mitochondria Different-Phenotype (%) [3]: 2% and 6% | Population Mitotic Cells (%) [3]: 20% and 14% | Population Normal (%) [3]: 97% | Population Pyknosed Nuclei (%) [3]: 8% | Population Tubulin-Different-Phenotype (%) [3]: 2% | Total Cell Count [3]: 346 and 172 | Population Apoptotic (%) [4]: 80% and 92% | Population Fragmented Nuclei (%) [4]: 21% and 14% | Population Healthy Nuclei (%) [4]: 71% and 77% | Population Hoechst High Intensity Objects (%) [4]: 2% and 0% | Population Membrane Permeable-Phenotype (%) [4]: 5% and 7% | Population Mitochondria Different-Phenotype (%) [4]: 3% | Population Mitotic Cells (%) [4]: 19% and 7% | Population Normal (%) [4]: 97% and 99% | Population Pyknosed Nuclei (%) [4]: 7% and 8% | Population Tubulin-Different-Phenotype (%) [4]: 4% and 3% | Total Cell Count [4]: 307 and 159 | Population Apoptotic (%) [5]: 88% and 91% | Population Fragmented Nuclei (%) [5]: 16% | Population Healthy Nuclei (%) [5]: 75% and 73% | Population Hoechst High Intensity Objects (%) [5]: 1% and 2% | Population Membrane Permeable-Phenotype (%) [5]: 3% and 5% | Population Mitochondria Different-Phenotype (%) [5]: 1% and 4% | Population Mitotic Cells (%) [5]: 11% and 8% | Population Normal (%) [5]: 98% and 97% | Population Pyknosed Nuclei (%) [5]: 7% and 9% | Population Tubulin-Different-Phenotype (%) [5]: 1% and 4% | Total Cell Count [5]: 476 and 261 | Population Apoptotic (%) [6]: 94% and 100% | Population Fragmented Nuclei (%) [6]: 17% and 13% | Population Healthy Nuclei (%) [6]: 74% and 77% | Population Hoechst High Intensity Objects (%) [6]: 1% | Population Membrane Permeable-Phenotype (%) [6]: 4% and 6% | Population Mitochondria Different-Phenotype (%) [6]: 1% and 3% | Population Mitotic Cells (%) [6]: 5% and 0% | Population Normal (%) [6]: 98% | Population Pyknosed Nuclei (%) [6]: 8% | Population Tubulin-Different-Phenotype (%) [6]: 1% and 2% | Total Cell Count [6]: 478 and 242

C[C@H](NC(=O)CNC(=O)c1cccc(Cl)c1)c1ccccc1
Population Apoptotic (%) [1]: 78% and 71% | Population Fragmented Nuclei (%) [1]: 26% and 20% | Population Healthy Nuclei (%) [1]: 61% and 68% | Population Hoechst High Intensity Objects (%) [1]: 3% | Population Membrane Permeable-Phenotype (%) [1]: 6% and 8% | Population Mitochondria Different-Phenotype (%) [1]: 4% and 2% | Population Mitotic Cells (%) [1]: 21% and 28% | Population Normal (%) [1]: 96% | Population Pyknosed Nuclei (%) [1]: 12% and 11% | Population Tubulin-Different-Phenotype (%) [1]: 2% | Total Cell Count [1]: 242 and 124 | Population Apoptotic (%) [2]: 68% and 66% | Population Fragmented Nuclei (%) [2]: 24% and 13% | Population Healthy Nuclei (%) [2]: 63% and 82% | Population Hoechst High Intensity Objects (%) [2]: 2% and 0% | Population Membrane Permeable-Phenotype (%) [2]: 9% and 2% | Population Mitochondria Different-Phenotype (%) [2]: 3% | Population Mitotic Cells (%) [2]: 31% and 33% | Population Normal (%) [2]: 97% and 100% | Population Pyknosed Nuclei (%) [2]: 11% and 4% | Population Tubulin-Different-Phenotype (%) [2]: 4% and 2% | Total Cell Count [2]: 198 and 150 | Population Apoptotic (%) [3]: 79% and 88% | Population Fragmented Nuclei (%) [3]: 19% | Population Healthy Nuclei (%) [3]: 71% and 69% | Population Hoechst High Intensity Objects (%) [3]: 2% | Population Membrane Permeable-Phenotype (%) [3]: 7% and 4% | Population Mitochondria Different-Phenotype (%) [3]: 2% and 4% | Population Mitotic Cells (%) [3]: 20% and 11% | Population Normal (%) [3]: 97% | Population Pyknosed Nuclei (%) [3]: 8% and 10% | Population Tubulin-Different-Phenotype (%) [3]: 2% and 0% | Total Cell Count [3]: 275 and 168 | Population Apoptotic (%) [4]: 90% and 71% | Population Fragmented Nuclei (%) [4]: 24% and 12% | Population Healthy Nuclei (%) [4]: 61% and 83% | Population Hoechst High Intensity Objects (%) [4]: 1% | Population Membrane Permeable-Phenotype (%) [4]: 6% and 4% | Population Mitochondria Different-Phenotype (%) [4]: 4% and 2% | Population Normal (%) [4]: 98% | Population Pyknosed Nuclei (%) [4]: 13% and 3% | Population Tubulin-Different-Phenotype (%) [4]: 2% and 3% | Total Cell Count [4]: 239 and 189 | Population Apoptotic (%) [5]: 74% and 100% | Population Fragmented Nuclei (%) [5]: 18% and 17% | Population Healthy Nuclei (%) [5]: 71% and 70% | Population Hoechst High Intensity Objects (%) [5]: 3% and 2% | Population Membrane Permeable-Phenotype (%) [5]: 6% and 4% | Population Mitochondria Different-Phenotype (%) [5]: 3% | Population Mitotic Cells (%) [5]: 25% and 0% | Population Normal (%) [5]: 96% and 97% | Population Pyknosed Nuclei (%) [5]: 10% and 11% | Population Tubulin-Different-Phenotype (%) [5]: 1% and 2% | Total Cell Count [5]: 401 and 205 | Population Apoptotic (%) [6]: 81% and 100% | Population Fragmented Nuclei (%) [6]: 19% and 12% | Population Healthy Nuclei (%) [6]: 73% and 80% | Population Hoechst High Intensity Objects (%) [6]: 2% and 1% | Population Membrane Permeable-Phenotype (%) [6]: 6% and 4% | Population Mitochondria Different-Phenotype (%) [6]: 2% and 1% | Population Mitotic Cells (%) [6]: 18% and 0% | Population Normal (%) [6]: 97% and 98% | Population Pyknosed Nuclei (%) [6]: 7% | Population Tubulin-Different-Phenotype (%) [6]: 4% and 1% | Total Cell Count [6]: 311 and 279

Cc1cc(C(C#N)c2ccc(Cl)cc2)c(Cl)cc1NC(=O)c1cc(I)cc(I)c1O (centres undefined) [CLOSANTEL]
Population Apoptotic (%) [1]: 40% and 50% | Population Fragmented Nuclei (%) [1]: 1.13% and 2.08% | Population Healthy Nuclei (%) [1]: 90.4% and 86.81% | Population Hoechst High Intensity Objects (%) [1]: 0.19% and 0% | Population Membrane Permeable-Phenotype (%) [1]: 0.62% and 4.8% | Population Mitochondria Different-Phenotype (%) [1]: 0.42% and 3.2% | Population Mitotic Cells (%) [1]: 60% and 50% | Population Normal (%) [1]: 99.81% and 100% | Population Pyknosed Nuclei (%) [1]: 8.47% and 11.11% | Population Tubulin-Different-Phenotype (%) [1]: 1.46% and 0.8% | Population Apoptotic (%) [2]: 37.5% and 50% | Population Fragmented Nuclei (%) [2]: 1.14% and 4.88% | Population Healthy Nuclei (%) [2]: 93.39% and 81.71% | Population Hoechst High Intensity Objects (%) [2]: 0% | Population Membrane Permeable-Phenotype (%) [2]: 0.98% and 2.99% | Population Mitochondria Different-Phenotype (%) [2]: 0.49% and 8.96% | Population Mitotic Cells (%) [2]: 62.5% and 50% | Population Normal (%) [2]: 100% | Population Pyknosed Nuclei (%) [2]: 5.47% and 13.41% | Population Tubulin-Different-Phenotype (%) [2]: 0.73% and 2.24% | Total Cell Count [2]: 439 and 164 | Population Apoptotic (%) [3]: 40% and 43.75% | Population Fragmented Nuclei (%) [3]: 1.65% and 4.19% | Population Healthy Nuclei (%) [3]: 90.1% and 86.23% | Population Hoechst High Intensity Objects (%) [3]: 0% | Population Membrane Permeable-Phenotype (%) [3]: 0.61% and 5.56% | Population Mitochondria Different-Phenotype (%) [3]: 0.46% and 6.25% | Population Mitotic Cells (%) [3]: 60% and 56.25% | Population Normal (%) [3]: 100% | Population Pyknosed Nuclei (%) [3]: 8.25% and 9.58% | Population Tubulin-Different-Phenotype (%) [3]: 0.46% and 1.39% | Population Apoptotic (%) [4]: 33.33% and 40% | Population Fragmented Nuclei (%) [4]: 1.76% and 4.91% | Population Healthy Nuclei (%) [4]: 88.75% and 83.93% | Population Hoechst High Intensity Objects (%) [4]: 0% | Population Membrane Permeable-Phenotype (%) [4]: 0% and 2.66% | Population Mitochondria Different-Phenotype (%) [4]: 0% and 4.26% | Population Mitotic Cells (%) [4]: 66.67% and 60% | Population Normal (%) [4]: 100% | Population Pyknosed Nuclei (%) [4]: 9.49% and 11.16% | Population Tubulin-Different-Phenotype (%) [4]: 0.4% and 1.06% | Total Cell Count [4]: 569 and 224 | Population Apoptotic (%) [5]: 45.67% and 45.95% | Population Fragmented Nuclei (%) [5]: 3.15% and 4.35% | Population Healthy Nuclei (%) [5]: 87.31% and 83.28% | Population Hoechst High Intensity Objects (%) [5]: 0% | Population Membrane Permeable-Phenotype (%) [5]: 0.6% and 2.01% | Population Mitochondria Different-Phenotype (%) [5]: 0% and 6.02% | Population Mitotic Cells (%) [5]: 54.33% and 54.05% | Population Normal (%) [5]: 100% | Population Pyknosed Nuclei (%) [5]: 9.53% and 12.37% | Population Tubulin-Different-Phenotype (%) [5]: 0.77% and 0% | Population Apoptotic (%) [6]: 36.05% and 34.09% | Population Fragmented Nuclei (%) [6]: 2.74% and 3.02% | Population Healthy Nuclei (%) [6]: 89.14% and 85.93% | Population Hoechst High Intensity Objects (%) [6]: 0.09% and 0% | Population Membrane Permeable-Phenotype (%) [6]: 0.42% and 1.17% | Population Mitochondria Different-Phenotype (%) [6]: 0.11% and 4.97% | Population Mitotic Cells (%) [6]: 63.95% and 65.91% | Population Normal (%) [6]: 99.91% and 100% | Population Pyknosed Nuclei (%) [6]: 8.12% and 11.06% | Population Tubulin-Different-Phenotype (%) [6]: 0.32% and 0.88% | Total Cell Count [6]: 1060 and 398
